≈ marks a conversion by molar mass, not a printed value.
What was measured:
[1] = system: RXF 393; assay: Cytotoxicity against human RXF393 cells assessed as cell growth at 800 nM by sulforhodamine B assay relative to control; type: functional; settings: read-out: Activity
[2] = system: TK-10; assay: Cytotoxicity against human TK10 cells assessed as cell growth at 80 nM by sulforhodamine B assay relative to control; type: functional; settings: read-out: Activity
[3] = system: NCI-H460; assay: Cytotoxicity against human NCI-H460 cells assessed as cell growth at 8 uM by sulforhodamine B assay relative to control; type: functional; settings: read-out: Activity
[4] = system: UACC-257; assay: Cytotoxicity against human UACC257 cells assessed as cell growth at 8 uM by sulforhodamine B assay relative to control; type: functional; settings: read-out: Activity
[5] = system: A549; assay: Cytotoxicity against human A549 cells by sulforhodamine B assay; type: functional
In short: (§1)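 Run at NCI in the DTP 60-cell-line human tumor panel by standard procedure. Compounds were first screened at a single concentration, then tested at five tenfold-spaced concentrations. GI50 is the concentration reducing treated-cell growth to half that of untreated controls; TGI is the concentration completely halting growth.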

[6] = system: MCF7; assay: Cytotoxicity against human MCF7 cells assessed as cell growth at 8 uM by sulforhodamine B assay relative to control; type: functional; settings: read-out: Activity
[7] = system: SNB-19; assay: Cytotoxicity against human SNB19 cells assessed as cell growth at 80 nM by sulforhodamine B assay relative to control; type: functional; settings: read-out: Activity
[8] = system: ACHN; assay: Cytotoxicity against human ACHN cells assessed as cell growth at 80 uM by sulforhodamine B assay relative to control; type: functional; settings: read-out: Activity; in short: as §1
[9] = system: Aspergillus fumigatus; assay: Antimicrobial activity against Aspergillus fumigatus ATCC 90906 by CLSI method; type: functional, organism-based
[10] = system: M14; assay: Cytotoxicity against human M14 cells assessed as cell growth at 8 uM by sulforhodamine B assay relative to control; type: functional; settings: read-out: Activity
[11] = system: M14; assay: Cytotoxicity against human M14 cells assessed as cell growth at 80 uM by sulforhodamine B assay relative to control; type: functional; settings: read-out: Activity
[12] = system: SNB-75; assay: Cytotoxicity against human SNB75 cells assessed as cell growth at 8 nM by sulforhodamine B assay relative to control; type: functional; settings: read-out: Activity
[13] = system: SK-MEL-28; assay: Cytotoxicity against human SK-MEL-28 cells by sulforhodamine B assay; type: functional
In short: (§2)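 NCI Developmental Therapeutics Program 60-cell-line human tumor panel screen, run at NCI. A single-concentration pre-screen was followed by a five-concentration dose-response in 10-fold steps. GI50 is the concentration that reduces growth of treated cells to half that of untreated control cells. TGI is the concentration that completely halts growth.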

[14] = system: RPMI-8226; assay: Cytotoxicity against human RPMI8226 cells assessed as cell growth at 80 uM by sulforhodamine B assay relative to control; type: functional; settings: read-out: Activity
[15] = system: OVCAR-8; assay: Cytotoxicity against human OVCAR8 cells assessed as cell growth at 80 nM by sulforhodamine B assay relative to control; type: functional; settings: read-out: Activity
[16] = system: OVCAR-5; assay: Cytotoxicity against human OVCAR5 cells assessed as cell growth at 80 nM by sulforhodamine B assay relative to control; type: functional; settings: read-out: Activity
[17] = system: SK-MEL-28; assay: Cytotoxicity against human SK-MEL-28 cells assessed as cell growth at 8 uM by sulforhodamine B assay relative to control; type: functional; settings: read-out: Activity
[18] = system: RXF 393; assay: Cytotoxicity against human RXF393 cells assessed as cell growth at 8 uM by sulforhodamine B assay relative to control; type: functional; settings: read-out: Activity
[19] = system: KM12; assay: Cytotoxicity against human KM12 cells by sulforhodamine B assay; type: functional; in short: as §2
[20] = system: KM12; assay: Cytotoxicity against human KM12 cells assessed as cell growth at 80 uM by sulforhodamine B assay relative to control; type: functional; settings: read-out: Activity
[21] = system: OVCAR-5; assay: Cytotoxicity against human OVCAR5 cells assessed as cell growth at 8 nM by sulforhodamine B assay relative to control; type: functional; settings: read-out: Activity
[22] = system: OVCAR-3; assay: Cytotoxicity against human OVCAR3 cells assessed as cell growth at 8 nM by sulforhodamine B assay relative to control; type: functional; settings: read-out: Activity
[23] = system: SN12C; assay: Cytotoxicity against human SN12C cells assessed as cell growth at 800 nM by sulforhodamine B assay relative to control; type: functional; settings: read-out: Activity
[24] = system: K562; assay: Cytotoxicity against human K562 cells assessed as cell growth at 8 nM by sulforhodamine B assay relative to control; type: functional; settings: read-out: Activity
[25] = system: NCI-H322M; assay: Cytotoxicity against human NCI-H322M cells assessed as cell growth at 8 nM by sulforhodamine B assay relative to control; type: functional; settings: read-out: Activity
[26] = system: SF-295; assay: Cytotoxicity against human SF295 cells assessed as cell growth at 80 uM by sulforhodamine B assay relative to control; type: functional; settings: read-out: Activity
[27] = system: U-251; assay: Cytotoxicity against human U251 cells assessed as cell growth at 800 nM by sulforhodamine B assay relative to control; type: functional; settings: read-out: Activity
[28] = system: NCI-H226; assay: Cytotoxicity against human NCI-H226 cells assessed as cell growth at 800 nM by sulforhodamine B assay relative to control; type: functional; settings: read-out: Activity
[29] = system: HL-60(TB); assay: Cytotoxicity against human HL-60(TB) cells assessed as cell growth at 8 uM by sulforhodamine B assay relative to control; type: functional; settings: read-out: Activity
[30] = system: NCI-H522; assay: Cytotoxicity against human NCI-H522 cells assessed as cell growth at 800 nM by sulforhodamine B assay relative to control; type: functional; settings: read-out: Activity
[31] = system: RPMI-8226; assay: Cytotoxicity against human RPMI8226 cells assessed as cell growth at 8 uM by sulforhodamine B assay relative to control; type: functional; settings: read-out: Activity
[32] = system: MDA-MB-231; assay: Cytotoxicity against human MDA-MB-231 cells assessed as cell growth at 8 uM by sulforhodamine B assay relative to control; type: functional; settings: read-out: Activity
[33] = system: LOX IMVI; assay: Cytotoxicity against human LOXIMVI cells assessed as cell growth at 8 nM by sulforhodamine B assay relative to control; type: functional; settings: read-out: Activity
[34] = system: LOX IMVI; assay: Cytotoxicity against human LOXIMVI cells assessed as cell growth at 800 nM by sulforhodamine B assay relative to control; type: functional; settings: read-out: Activity
[35] = system: MOLT-4; assay: Cytotoxicity against human MOLT4 cells assessed as cell growth at 800 nM by sulforhodamine B assay relative to control; type: functional; settings: read-out: Activity
[36] = system: BT-549; assay: Cytotoxicity against human BT549 cells assessed as cell growth at 8 nM by sulforhodamine B assay relative to control; type: functional; settings: read-out: Activity; in short: as §1
[37] = system: 786-0; assay: Cytotoxicity against human 786-0 cells assessed as cell growth at 8 uM by sulforhodamine B assay relative to control; type: functional; settings: read-out: Activity; in short: as §1
[38] = system: SF-295; assay: Cytotoxicity against human SF295 cells assessed as cell growth at 8 uM by sulforhodamine B assay relative to control; type: functional; settings: read-out: Activity
[39] = system: NCI-H226; assay: Cytotoxicity against human NCI-H226 cells assessed as cell growth at 8 uM by sulforhodamine B assay relative to control; type: functional; settings: read-out: Activity
[40] = system: NCI-H226; assay: Cytotoxicity against human NCI-H226 cells assessed as cell growth at 80 nM by sulforhodamine B assay relative to control; type: functional; settings: read-out: Activity
[41] = system: SF-539; assay: Cytotoxicity against human SF539 cells assessed as cell growth at 80 uM by sulforhodamine B assay relative to control; type: functional; settings: read-out: Activity
[42] = system: 786-0; assay: Cytotoxicity against human 786-0 cells assessed as cell growth at 8 nM by sulforhodamine B assay relative to control; type: functional; settings: read-out: Activity; in short: as §1
[43] = system: UACC-257; assay: Cytotoxicity against human UACC257 cells assessed as cell growth at 80 uM by sulforhodamine B assay relative to control; type: functional; settings: read-out: Activity

In the case of `C/C=C1\NC(=O)[C@H](Cc2ccccc2)NC(=O)[C@@H](C(C)C)NC(=O)[C@@H]([C@@H](C)CC)NC(=O)[C@H](NC(=O)[C@H](NC(=O)[C@H](CCCNCc2ccc(N3CCOCC3)cc2)NC(=O)[C@H]2CCCN2C(=O)[C@H](NC(=O)[C@@H](NC(=O)[C@@H](NC(=O)[C@H](NC(=O)CCCC(C)C)C(C)C)[C@@H](C)O)C(C)C)C(C)C)[C@@H](C)CC)[C@@H](C)OC(=O)[C@H](C(C)C)NC1=O`, the growth at 0.8 µM [1] is reported as 97%, the growth at 0.08 µM [2] is reported as 96% and the growth at 8 µM [3] is reported as -24%. The growth at 8 µM [4] was -76%, the GI50 ([5]; read-out: GI50) was 0.175 µM and the GI50 ([5]; read-out: pGI50 (converted)) was 0.174 µM. For the same compound, the growth at 8 µM [6] was -53%, the growth at 0.08 µM [7] was 102% and the growth at 80 µM [8] was -76%. For the same compound, the IC50 [9] was 5 µM, the MFC [9] was 20 µM (≈ 33.1 µg/mL) and the MIC [9] was 10 µM (≈ 16.5 µg/mL). For the same compound, the growth at 8 µM [10] was -89%, the growth at 80 µM [11] was -69% and the growth at 0.008 µM [12] was 110%. For the same compound, the GI50 [13] was 1.38 µM, the TGI ([13]; read-out: pTGI (converted)) was 2.57 µM and the growth at 80 µM [14] was -29%. It also gave a growth at 0.08 µM [15] of 98%, a growth at 0.08 µM [16] of 93% and a growth at 8 µM [17] of -85%. For the same compound, the growth at 8 µM [18] was -47%, the LC50 [19] was > 75.9 µM and the GI50 ([19]; read-out: GI50) was 0.201 µM. For the same compound, the GI50 ([19]; read-out: pGI50 (converted)) was 0.2 µM, the growth at 80 µM [20] was 9% and the growth at 0.008 µM [21] was 97%. It also gave a growth at 0.008 µM [22] of 100%, a growth at 0.8 µM [23] of 86% and a growth at 0.008 µM [24] of 103%. The growth at 0.008 µM [25] was 109%, the growth at 80 µM [26] was -33% and the growth at 0.8 µM [27] was 72%. The growth at 0.8 µM [28] was 104%, the growth at 8 µM [29] was -17% and the growth at 0.8 µM [30] was 101%. For the same compound, the growth at 8 µM [31] was -68%, the growth at 8 µM [32] was 20% and the growth at 0.008 µM [33] was 95%. The growth at 0.8 µM [34] was 100%, the growth at 0.8 µM [35] was 95% and the growth at 0.008 µM [36] was 106%. It also gave a growth at 8 µM [37] of -88%, a growth at 8 µM [38] of -40% and a growth at 8 µM [39] of -55%. For the same compound, the growth at 0.08 µM [40] was 107%, the growth at 80 µM [41] was -63% and the growth at 0.008 µM [42] was 103%. For the same compound, the growth at 80 µM [43] was -28%.

— ChEMBL document CHEMBL1921722, “In vitro and in vivo evaluation of select kahalalide F analogs with antitumor and antifungal activities” (Bioorg Med Chem, 2011)
